Test results reported in ChEMBL document CHEMBL5260830, “Breakthroughs in neuroactive steroid drug discovery” (Bioorg Med Chem Lett, 2018).
Values after ≈ are worked out from the molar mass of the structure shown.

Experiments:
[1] = biological target: T1, Gamma-aminobutyric acid receptor subunit alpha-2/beta-1/gamma-2 (Homo sapiens, UniProt P18505+P18507+P47869); test: Positive allosteric modulation of human GABAA alpha2beta1gamma2 receptor expressed in Xenopus laevis oocytes by two-microelectrode voltage-clamp assay; type: cell-based, Oocyte
T1 sequence (P18507 whole entry): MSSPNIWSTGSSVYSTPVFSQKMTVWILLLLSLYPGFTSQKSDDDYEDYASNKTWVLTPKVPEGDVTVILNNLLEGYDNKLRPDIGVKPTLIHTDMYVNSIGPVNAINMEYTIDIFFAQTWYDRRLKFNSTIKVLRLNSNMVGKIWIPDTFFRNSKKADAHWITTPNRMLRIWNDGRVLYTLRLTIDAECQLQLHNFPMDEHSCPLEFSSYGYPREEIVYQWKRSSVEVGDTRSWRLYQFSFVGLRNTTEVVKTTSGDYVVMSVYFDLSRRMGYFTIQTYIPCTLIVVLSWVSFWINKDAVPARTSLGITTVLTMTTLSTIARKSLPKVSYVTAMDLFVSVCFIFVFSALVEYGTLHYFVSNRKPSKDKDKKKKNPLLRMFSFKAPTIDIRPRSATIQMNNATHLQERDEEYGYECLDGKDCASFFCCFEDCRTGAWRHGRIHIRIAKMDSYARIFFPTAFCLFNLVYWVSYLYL
T1 sequence (P18505 whole entry): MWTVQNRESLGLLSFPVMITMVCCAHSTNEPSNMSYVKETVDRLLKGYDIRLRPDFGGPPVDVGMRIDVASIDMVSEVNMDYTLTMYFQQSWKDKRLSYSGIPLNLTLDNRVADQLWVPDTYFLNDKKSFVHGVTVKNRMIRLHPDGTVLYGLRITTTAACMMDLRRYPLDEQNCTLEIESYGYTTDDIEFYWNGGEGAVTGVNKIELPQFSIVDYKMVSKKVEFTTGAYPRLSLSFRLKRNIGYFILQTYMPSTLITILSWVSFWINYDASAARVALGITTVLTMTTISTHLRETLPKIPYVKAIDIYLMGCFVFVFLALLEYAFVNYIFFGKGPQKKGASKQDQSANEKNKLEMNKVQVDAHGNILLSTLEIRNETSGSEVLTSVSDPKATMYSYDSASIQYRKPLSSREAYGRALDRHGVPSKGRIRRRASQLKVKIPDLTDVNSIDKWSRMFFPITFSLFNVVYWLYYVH
T1 sequence (P47869 whole entry): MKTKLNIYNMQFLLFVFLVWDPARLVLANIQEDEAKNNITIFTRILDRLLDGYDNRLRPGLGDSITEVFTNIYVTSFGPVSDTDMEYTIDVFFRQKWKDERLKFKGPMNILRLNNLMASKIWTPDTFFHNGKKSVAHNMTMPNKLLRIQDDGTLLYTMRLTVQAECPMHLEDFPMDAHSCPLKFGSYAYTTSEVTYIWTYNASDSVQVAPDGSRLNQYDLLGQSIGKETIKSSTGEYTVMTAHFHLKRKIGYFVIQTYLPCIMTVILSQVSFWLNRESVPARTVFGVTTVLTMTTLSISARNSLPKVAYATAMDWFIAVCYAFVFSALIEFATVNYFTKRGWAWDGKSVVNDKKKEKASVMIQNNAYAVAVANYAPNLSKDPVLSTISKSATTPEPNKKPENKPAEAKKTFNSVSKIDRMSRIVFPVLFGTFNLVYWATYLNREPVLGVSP
Outline: (§1)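 PAM activity measured as EC50 in Xenopus oocytes expressing α1β2γ2L or α2β1γ2L GABAA receptors.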

[2] = biological target: T2, GABA-A receptor; alpha-1/beta-2/gamma-2 (Homo sapiens, UniProt P14867+P18507+P47870); test: Positive allosteric modulation of human GABAA alpha1beta2gamma2 receptor expressed in Xenopus laevis oocytes by two-microelectrode voltage-clamp assay; type: cell-based, Oocyte; outline: as §1
T2 sequence (P14867 whole entry): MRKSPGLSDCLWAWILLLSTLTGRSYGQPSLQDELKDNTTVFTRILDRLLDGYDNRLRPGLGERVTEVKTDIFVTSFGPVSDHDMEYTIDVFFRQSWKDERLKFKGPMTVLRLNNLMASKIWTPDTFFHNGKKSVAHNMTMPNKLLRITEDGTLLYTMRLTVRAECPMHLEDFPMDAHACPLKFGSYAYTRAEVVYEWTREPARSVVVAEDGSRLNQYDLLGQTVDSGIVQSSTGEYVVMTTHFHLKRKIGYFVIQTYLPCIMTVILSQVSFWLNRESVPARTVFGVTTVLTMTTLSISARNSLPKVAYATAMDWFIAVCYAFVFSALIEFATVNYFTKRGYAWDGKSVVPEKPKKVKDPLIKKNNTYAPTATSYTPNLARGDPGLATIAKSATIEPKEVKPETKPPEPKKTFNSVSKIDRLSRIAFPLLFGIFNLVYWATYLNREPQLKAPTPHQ
T2 sequence (P47870 whole entry): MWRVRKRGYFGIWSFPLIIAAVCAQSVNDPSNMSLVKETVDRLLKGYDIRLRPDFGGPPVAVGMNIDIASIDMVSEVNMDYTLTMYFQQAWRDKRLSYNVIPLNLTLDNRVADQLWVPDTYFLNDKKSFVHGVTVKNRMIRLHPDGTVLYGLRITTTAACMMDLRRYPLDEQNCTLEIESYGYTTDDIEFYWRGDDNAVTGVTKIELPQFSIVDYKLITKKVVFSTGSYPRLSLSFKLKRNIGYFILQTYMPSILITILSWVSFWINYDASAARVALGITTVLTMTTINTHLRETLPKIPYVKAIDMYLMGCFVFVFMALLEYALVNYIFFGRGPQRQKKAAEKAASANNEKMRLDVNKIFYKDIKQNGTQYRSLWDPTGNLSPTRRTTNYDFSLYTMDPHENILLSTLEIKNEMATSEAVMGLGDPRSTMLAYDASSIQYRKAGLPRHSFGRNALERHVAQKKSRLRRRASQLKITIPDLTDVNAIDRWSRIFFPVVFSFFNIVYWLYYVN
T2 sequence (P18507 whole entry): T1 sequence (P18507 whole entry)

[3] = Therapeutic index, ratio of AD50 for mouse to ED50 for anticonvulsant activity in PTZ induced mouse administered orally; type: toxicity; details: in vivo, route po, read-out: TI
Outline: (§2)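 Mice were dosed orally. Anxiolytic activity was tested in the elevated plus maze and reported as minimum effective dose. Anticonvulsant activity was tested against pentylenetetrazole-induced seizures and reported as ED50. Therapeutic indices were given for the anxiolytic and anticonvulsant read-outs against a preliminary mouse safety measure.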

[4] = species on record: Mus musculus; test: Anxiolytic activity in mouse assessed as increase in time spent in open arm by elevated plus maze test; type: functional; details: read-out: MED; outline: as §2
[5] = Solubility of the compound in 45% HPbetaCD; type: physicochemical
[6] = tested on: Mus musculus; test: Anticonvulsant activity in PTZ induced mouse administered orally; type: functional; details: route po; outline: as §2
[7] = Therapeutic index, ratio of AD50 for mouse to MED for anxiolytic activity in mouse assessed as increase in time spent in open arm by elevated plus maze test; type: toxicity; details: read-out: TI; outline: as §2
[8] = Oral availability in rat 3 mg/kg, po; type: ADME, organism-based; details: in vivo
Outline: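 Rat oral bioavailability from dosing at 3 mg/kg p.o. and 1 mg/kg i.v.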

[9] = Plasma concentration in mouse at 30 mg/kg, po measured after 30 mins; type: ADME, organism-based
Outline: (§3)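 Mice were given oral doses of 3, 10 or 30 mg/kg, with a vehicle group. Pentylenetetrazole was used to induce seizures. Percentages of animals with clonic seizure, tonic seizure and death were recorded. Plasma (ng/mL) and brain (ng/g) concentrations were measured in samples collected 30 min after administration.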

[10] = Plasma concentration in mouse at 10 mg/kg, po measured after 30 mins; type: ADME, organism-based; outline: as §3
[11] = tested on: Mus musculus; test: Anticonvulsant activity in PTZ induced mouse assessed as animal death at 3 mg/kg,po (reference value: 80%); type: functional; outline: as §3
[12] = Plasma concentration in mouse at 3 mg/kg, po measured after 30 mins; type: ADME, organism-based; outline: as §3
[13] = Brain concentration in mouse at 3 mg/kg po measured after 30 mins; type: ADME, organism-based; details: read-out: Ct; outline: as §3
[14] = tested on: Mus musculus; test: Anticonvulsant activity in PTZ induced mouse assessed as reduction in tonic seizure at 3 mg/kg,po (reference value: 80%); type: functional; design: scale not given: the % may be the effect or the level left; outline: as §3
[15] = Brain concentration in mouse at 30 mg/kg po measured after 30 mins; type: ADME, organism-based; details: read-out: Ct; outline: as §3
[16] = tested on: Mus musculus; test: Anticonvulsant activity in PTZ induced mouse assessed as reduction in clonic seizure at 10 mg/kg,po (reference value: 100%); type: functional; design: scale not given: the % may be the effect or the level left; outline: as §3
[17] = tested on: Mus musculus; test: Anticonvulsant activity in PTZ induced mouse assessed as reduction in clonic seizure at 3 mg/kg,po (reference value: 100%); type: functional; design: scale not given: the % may be the effect or the level left; outline: as §3
[18] = Brain concentration in mouse at 10 mg/kg po measured after 30 mins; type: ADME, organism-based; details: read-out: Ct; outline: as §3

| SMILES | EC50 [1] [nM] | EC50 [2] [nM] | selectivity ratio [3] | minimal effective dose [4] [mg/kg] | solubility [5] [mM] | ED50 [6] [mg/kg] | selectivity ratio [7] | bioavailability [8] [%] | concentration at 0.5 h [9] [ng/mL] | concentration at 0.5 h [10] [ng/mL] | Activity [11] [%] | concentration at 0.5 h [12] [ng/mL] | concentration at 0.5 h [13] [ng/g] | Activity [14] [%] | concentration at 0.5 h [15] [ng/g] | Activity [16] [%] | Activity [17] [%] | concentration at 0.5 h [18] [ng/g] |
| --- | --- | --- | --- | --- | --- | --- | --- | --- | --- | --- | --- | --- | --- | --- | --- | --- | --- | --- |
| C[C@@]1(O)CC[C@@]2(C)[C@@H](CC[C@@H]3[C@@H]2CC[C@]2(C)[C@@H](c4cc(CO)on4)CC[C@@H]32)C1 | 200 | 1200 | 6 | ≤ 0.3 | 52 (≈ 20.2 mg/mL) | 6 | ≥ 127 | 77 | – | – | – | – | – | – | – | – | – | – |
| C[C@@]1(O)CC[C@H]2[C@H](CC[C@@H]3[C@@H]2CC[C@]2(C)[C@@H](C(=O)Cn4nccn4)CC[C@@H]32)C1 | – | – | – | – | – | – | – | – | 1690 | 703 | 30 | 87 | 87 | 40 | 1960 | 20 | 90 | 773 |
